AI-2 QS modul: Vibrio harveyi AI-2 quorum sensing modulators, primary screen, JMH597 strain, luminescence/OD600 ratio. Vibrio harveyi JMH597 AI-2 luminescence/OD600 ratio, 9 h; active compounds read low; strain lacks LuxN and CqsS sensors; 0 = neutral-control median. 0.4% of 300,000 active. activity change, % at 7.5 µM; in the data active means activity change below about -75%, passing the limit was not always enough;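 further: luminescence divided by OD600 gain over 9 h not by final OD600 alone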
ARNT TACC3 PPI: disruptors of ARNT/TACC3 protein interaction, primary screen, biochemical, AlphaScreen, single concentration; Transforming acidic coiled-coil-containing protein 3 (Homo sapiens), Q9Y6A5; AID 623870, 2012; 0.66% of 390,000 active; inhibition, % at 9.99 µM; AlphaScreen His-ARNT PAS-B/GST-TACC3 binding, luminescence; TACC3 fragment carries E629A point mutation;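 active means mean inhibition of replicates at least 50% and at least half of replicates each reaching 50%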;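 further: 0% = complete ARNT plus TACC3 wells and 100% = ARNT alone without TACC3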
HIF activator: HIF pathway transcriptional activators, primary screen, cell-based, U2OS HRE-luciferase, luminescence | U2OS HRE-luciferase reporter; normalized: DMSO 0%, desferrioxamine 100% | activation, % at 7.5 µM (by protocol) | 0.32% of 300,000 active;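 active means mean activation of at least 10% of the iron chelator positive control signal, with at least half of replicates also reaching 10%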
T cruzi inh: inhibitors of intracellular T. cruzi growth, primary screen, luminescence, NIH3T3 host cells; T. cruzi beta-gal in NIH3T3, 90 h; inhibition, % (concentration not given with the values); 1.4% of 300,000 active;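 active means mean inhibition across valid replicates above about 55%, limit read from the data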;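 further: signal also drops with host cell toxicity which is not excluded here; 0% = plate median of DMSO wells and 100% = zero luminescence signal; higher percent means less beta-gal luminescence so fewer parasites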
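Material: NIH/3T3 host cells with β-galactosidase reporter T. cruzi; Input: 5,000 host fibroblasts per well; Medium: DMEM, 2% fetal bovine serum; Compound: 50 nL DMSO compound solution per well; Schedule: 3 h host attachment, then at least 90 h co-culture; Detection: luminescent β-galactosidase signal after 60 min lysis.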
Starred values were filed as active, the others as inactive; . = not tested or not shown; + = active, no number. This is a sample that favours compounds with a hit; in the whole collection about 2% have one here.

SMILES | AI-2 QS modul | ARNT TACC3 PPI | HIF activator | T cruzi inh
C/C=C/c1ccc([C@H]2[C@@H](CO)N(Cc3ccccn3)[C@@H]2CNC(=O)CC)cc1 | . | 22.7 | . | .
CCN1CCN(Cc2ccc(NC(=O)c3ccc(C)c(NC(=O)c4cc(-c5ccc(Br)cc5)n[nH]4)c3)cc2C(F)(F)F)CC1 | 46.3 | . | -1.2 | 59.6*
CCN1CCN(Cc2ccc(NC(=O)c3ccc(C)c(NC(=O)c4nccn4C)c3)cc2C(F)(F)F)CC1 | 7.3 | 6.5 | 1.2 | 11.3
NC(=S)N/N=C/c1ccc(-c2ccc(SC(F)F)cc2)o1 | -45.3 | 10.2 | 0.4 | 72.0*
COCC(=O)N1CC[C@@H]2[C@@H](CO)Nc3ccc(-c4cccc(C(=O)N(C)C)c4)cc3[C@@H]21 | . | -15.1 | . | .
CCC(Sc1nc2ccncc2[nH]1)C(=O)Nc1ccc(C)c(Cl)c1 (centres undefined) | 11.3 | 3.8 | -0.1 | 61.9*
CCOc1ccc(CN2CCCC(CNC(=O)c3ccc(F)cc3)C2)cc1CO (centres undefined) | 0.0 | -11.4 | -0.2 | 62.1*
O=C(Nc1ccccc1F)N[C@@H]1CC[C@@H](CCNC(=O)C2CCC2)O[C@H]1CO | . | -1.8 | . | .
CCOc1cc(C)c(C(C)C)cc1S(=O)(=O)N1CC(C)OC(C)C1 (centres undefined) | 5.6 | -2.7 | 0.0 | 11.4
O=[N+]([O-])c1nn(-c2ccccc2)[n+]([O-])c1N1CCN(c2ccccc2F)CC1 | 6.1 | . | -0.3 | 56.9*
CCOC(=O)c1c(NC(=O)CN2C(=O)NC(C)(c3ccc(OC(F)F)cc3)C2=O)sc(C)c1C (centres undefined) | 30.3 | 3.8 | 0.0 | 32.0
O=C(Nc1ccc(S(=O)(=O)N2CCc3ccccc32)cc1)c1ccc2c(c1)OCO2 | 18.4 | -3.8 | 0.9 | 56.8*
N/C(=N\OC(=O)Cc1ccc(-c2ccccc2)cc1)c1ccccn1 | 28.1 | 0.4 | -0.1 | 0.1
Cc1c(CC(=O)O)c(=O)oc2c(C)c3occ(-c4ccccc4)c3cc12 | 25.5 | 6.4 | -2.8 | -10.6
CCOC(=O)C1(Cc2cccc(OC)c2)CCCN(Cc2c(C)nn(C(C)C)c2C)C1 (centres undefined) | 22.9 | -4.9 | -0.1 | 64.3*
CCOC(=O)c1ccc(S(=O)(=O)NNC(=O)COc2ccccc2C)cc1 | 14.1 | 1.1 | 999.5* | -13.4
c1cc2c(cc1OCCNC1CCCC1)CCC2 | 14.5 | . | -0.1 | -21.3
CCC(C)n1c(C)nc2c(c1=O)c1nc3ccccc3nc1n2CCC1=CCCCC1 (centres undefined) | 34.0 | -7.1 | -1.0 | 58.5*
Cc1cccc(NCC(=O)NNC(=S)Nc2ccccc2)c1 | 8.8 | 46.9* | . | .
CCC(=O)NCCn1c(C)cc2ccccc21 | -1.5 | -4.3 | -0.2 | -2.4
COCC(=O)Nc1ccc2c(c1)C(=O)N(C)C[C@@H](OC)[C@@H](C)CN(CCC(F)(F)F)[C@@H](C)CO2 | . | -6.9 | . | .
Cc1ccc(Cl)cc1N1CCN(CC(O)COCc2ccco2)CC1 (centres undefined) | 14.0 | -4.5 | 194.3* | 23.3
CC(=O)OC[C@H]1O[C@@H](Sc2cccc3cccnc23)[C@H](OC(C)=O)[C@@H](OC(C)=O)[C@@H]1OC(C)=O | -0.3 | 10.4 | -0.2 | -7.0
CN1CCN(C(c2ccc(C(F)(F)F)cc2)c2cc(Cl)c3cccnc3c2O)CC1 (centres undefined) | -85.0* | . | 2.8 | 59.0*
COc1ccc(NC(=O)CC2C(=O)N(CCc3ccccc3)C(=S)N2Cc2cccnc2)cc1 (centres undefined) | 23.3 | 7.6 | -0.4 | 63.1*
SMILES | AI-2 QS modul | ARNT TACC3 PPI | HIF activator | T cruzi inh
O=S(=O)(c1ccc2ccccc2c1)N1CCC(c2nc(-c3ccncc3)no2)CC1 | 14.1 | -4.9 | -0.1 | 71.0*
C[C@H](CO)N1C[C@H](C)[C@H](CN(C)Cc2ccc(C(=O)Nc3ccccc3N)cc2)Oc2ccc(N(C)C)cc2CC1=O | . | -1.9 | . | .
O=C(COc1ccc(Cl)cc1Cl)N/N=C/CCc1ccccc1 | 17.5 | -5.9 | 10.5* | -0.4
CCCc1cc(=O)oc2c3c(c4c(c12)OC(C)(C)C=C4)OC(C)C(C)C3O (centres undefined) | -2.0 | 1.8 | -0.3 | 54.8*
Cc1ccc2[nH]c(=O)c(CN(Cc3ccccc3)Cc3nnnn3C3CCCC3)cc2c1 | 12.4 | -2.5 | 2.1 | 48.3
Cc1ccc2nc3c(cc(C(=O)NCCN4CCOCC4)c(=N)n3CCCN3CCOCC3)c(=O)n2c1 | 11.3 | . | 0.3 | -16.7
Fc1ccc(Nc2nc(N/N=C/c3ccco3)nc(N3CCCCC3)n2)cc1 | 18.7 | 3.4 | -1.0 | 60.4*
CCOc1ccc(N=Cc2c(C)[nH]n(-c3nc4ccccc4[nH]3)c2=O)cc1 | 35.4 | 71.6* | -0.5 | 3.7
COc1cccc(NC(=S)N(CCc2c(C)[nH]c3ccc(C)cc23)Cc2cccs2)c1 | 6.8 | 1.6 | 1.2 | 11.7
c1ccc(CNc2nc(-c3cccs3)nc3ccccc23)nc1 | 25.7 | 24.5 | 0.2 | 18.9
CN(C)c1ccc(C=C2C(=O)OC(C)(C(C)(C)C)OC2=O)cc1 (centres undefined) | 22.1 | + | -0.2 | -17.3
CCCNC(=O)C[C@@H]1C[C@@H]2c3cc(NC(=O)C4CCC4)ccc3O[C@@H]2[C@H](CO)O1 | . | 2.9 | . | .
CCCC(=O)Nc1ccc2c(c1)C(=O)N(C)C[C@@H](OC)[C@H](C)CN(C(=O)c1cccnc1)[C@@H](C)CO2 | . | -2.4 | . | .
COc1ccc(OC)c(C2C=C(C34CC5CC(CC(C5)C3)C4)NC(=S)N2)c1 (centres undefined) | 15.4 | 11.9 | -0.6 | 64.5*
CC(C)c1ccc(N(C(=O)c2snc(C(N)=O)c2N)C(C(=O)NC2CCCC2)c2ccncc2)cc1 (centres undefined) | 14.0 | -19.5 | 44.1* | 37.7
O=S(=O)(O)c1cc(O)ccc1O | . | -18.6 | . | .
CC(C)c1ccc2oc(-c3cc(N)ccc3O)nc2c1 | 18.5 | -2.1 | 0.5 | 59.6*
CC(C)NC(=O)Nc1ccc2c(c1)CC(=O)N([C@@H](C)CO)C[C@H](C)[C@H](CN(C)Cc1ccc(Oc3ccccc3)cc1)O2 | . | 33.1 | . | .
COc1ccc(NC(=O)N(C)C[C@H]2OCCCC[C@@H](C)Oc3ccc(NC(=O)Nc4ccc(F)cc4)cc3C(=O)N([C@@H](C)CO)C[C@H]2C)cc1 | . | 8.5 | . | .
CCCc1cn(CC[C@H]2CC[C@@H](NC(=O)C3CCCCC3)[C@H](CO)O2)nn1 | . | -7.4 | . | .
CCOC(=O)c1c(NC(=S)Nc2ccccc2)sc(C)c1C | 12.0 | -1.0 | . | 4.2
